# Data: ChEMBL document CHEMBL1152649, “Synthesis, cytotoxicity and human telomerase inhibition activities of a series of 1,2-heteroannelated anthraquinones and anthra[1,2-d]imidazole-6,11-dione homologues” (2009)
# Key:
# Format in all cases: functional
# OVCAR-5 = experiment: Growth inhibition of human OVCAR5 cells
# How it was run: (§1)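 NCI 60 cancer cell line screen run per the Developmental Therapeutics Program protocol. Dose–response curves were plotted against log10 drug concentration for each cell line within its subpanel, and mean graph midpoint values were calculated.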
# SF-295 = experiment: Growth inhibition of human SF295 cells
# How it was run: (§2)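 Assayed in the NCI 60 human cancer cell line panel under the Developmental Therapeutics Program protocol. For each line, dose–response curves were plotted against log10 drug concentration. In the one-dose screen at 10^-5 M, growth was given as percent of untreated control cells, and mean graph midpoint values were averaged.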
# SK-OV-3 = experiment: Growth inhibition of human SKOV3 cells; how it was run: as §2
# HCC 2998 = experiment: Growth inhibition of human HCC2998 cells; how it was run: as §1
# MOLT-4 = experiment: Growth inhibition of human MOLT4 cells; how it was run: as §1
# HL-60(TB) = experiment: Growth inhibition of human HL-60(TB) cells
# How it was run: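 NCI 60-cell-line panel run under the Developmental Therapeutics Program protocol. Dose-response curves are plotted against log10 drug concentration for each cell line within its subpanel, and GI50 is read from these curves.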
# UACC-257 = experiment: Growth inhibition of human UACC257 cells; how it was run: as §2
# RXF 393 [1] = experiment: Growth inhibition of human RXF393 cells; how it was run: as §2
# SF-539 = experiment: Growth inhibition of human SF539 cells; how it was run: as §2
# TK-10 = experiment: Growth inhibition of human TK10 cells; how it was run: as §2
# M14 = experiment: Growth inhibition of human M14 cells; how it was run: as §1
# [2] = Growth inhibition of human […] cells; how it was run: as §2
# [3] = Growth inhibition of human Hs 578T cells; how it was run: as §1
# RXF 393 [4] = experiment: Antiproliferative activity against human RXF393 cells assessed as cell growth at 10 uM; conditions: read-out: Activity
# How it was run: (§3)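 NCI 60 cell line panel, single-dose screen (10^-5 M) run by the developmental therapeutics program protocol. Results are given as growth percent of treated cells relative to untreated control cells for each line.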
# SK-MEL-5 = experiment: Growth inhibition of human SK-MEL-5 cells; how it was run: as §2
# SN12C = experiment: Growth inhibition of human SN12C cells; how it was run: as §2
# LOX IMVI = experiment: Growth inhibition of human LOXIMVI cells; how it was run: as §1
# MDA-MB-468 = experiment: Antiproliferative activity against human MDA-MB-468 cells assessed as cell growth at 10 uM; conditions: read-out: Activity; how it was run: as §3
# SK-MEL-28 = experiment: Growth inhibition of human SK-MEL-28 cells; how it was run: as §2
# OVCAR-8 = experiment: Growth inhibition of human OVCAR8 cells; how it was run: as §1
# SK-MEL-2 = experiment: Growth inhibition of human SK-MEL-2 cells; how it was run: as §2
# IGROV-1 [5] = experiment: Antiproliferative activity against human IGROV1 cells assessed as cell growth at 10 uM; conditions: read-out: Activity; how it was run: as §3
# HT-29 = experiment: Growth inhibition of human HT-29 cells; how it was run: as §1
# COLO 205 = experiment: Growth inhibition of human COLO205 cells; how it was run: as §1
# Malme-3M = experiment: Growth inhibition of human MALME-3M cells; how it was run: as §1
# CCRF-CEM = experiment: Growth inhibition of human CCRF-CEM cells; how it was run: as §1
# HOP-92 = experiment: Growth inhibition of human HOP92 cells; how it was run: as §1
# UO-31 = experiment: Growth inhibition of human UO31 cells; how it was run: as §2
# MCF7 = experiment: Growth inhibition of human MCF7 cells; how it was run: as §1
# NCI-H522 = experiment: Growth inhibition of human NCI-H522 cells; how it was run: as §1
# EKVX = experiment: Growth inhibition of human EKVX cells; how it was run: as §1
# T47D = experiment: Growth inhibition of human T47D cells; how it was run: as §2
# CAKI-1 = experiment: Growth inhibition of human Caki1 cells; how it was run: as §1
# SNB-75 = experiment: Growth inhibition of human SNB75 cells; how it was run: as §2
# HCT-116 = experiment: Growth inhibition of human HCT116 cells; how it was run: as §1
# NCI/ADR-RES = experiment: Growth inhibition of human NCI/ADR-RES cells; how it was run: as §1
# NCI-H23 = experiment: Growth inhibition of human NCI-H23 cells; how it was run: as §1
# NCI-H226 = experiment: Growth inhibition of human NCI-H226 cells; how it was run: as §1
# IGROV-1 [6] = experiment: Growth inhibition of human IGROV1 cells; how it was run: as §1
# [7] = read-out: LC50 (the source's name)
compound,measurement,setting,value
O=C1c2ccccc2C(=O)c2c1ccc1nsnc21,GI50,OVCAR-5,1910 nM
same,TGI,OVCAR-5,4.11 µM
same,CC50,OVCAR-5; [7],8.84 µM
same,GI50,SF-295,1900 nM
same,TGI,SF-295,4.04 µM
same,CC50,SF-295; [7],8.56 µM
same,GI50,SK-OV-3,7.71 µM
same,TGI,SK-OV-3,22.5 µM
same,CC50,SK-OV-3; [7],53.4 µM
same,GI50,HCC 2998,16.4 µM
same,TGI,HCC 2998,33.1 µM
same,CC50,HCC 2998; [7],66.6 µM
same,GI50,MOLT-4,490 nM
same,TGI,MOLT-4,1840 nM
same,CC50,MOLT-4; [7],4.71 µM
same,GI50,HL-60(TB),160 nM
same,TGI,HL-60(TB),400 nM
same,CC50,HL-60(TB); [7],990 nM
same,GI50,UACC-257,1740 nM
same,TGI,UACC-257,3.51 µM
same,CC50,UACC-257; [7],7.09 µM
same,GI50,RXF 393 [1],1750 nM
same,TGI,RXF 393 [1],4.4 µM
same,CC50,RXF 393 [1]; [7],14.6 µM
same,GI50,SF-539,1460 nM
same,TGI,SF-539,2940 nM
same,CC50,SF-539; [7],5.91 µM
same,GI50,TK-10,2850 nM
same,TGI,TK-10,10.9 µM
same,CC50,TK-10; [7],50.4 µM
same,GI50,M14,2150 nM
same,TGI,M14,4.85 µM
same,CC50,M14; [7],> 100 µM
same,GI50,[2],1180 nM
same,TGI,[2],3.46 µM
same,CC50,[2]; [7],> 100 µM
same,GI50,[3],1410 nM
same,LC50,[3],56 µM
same,TGI,[3],5.02 µM
same,growth at 10 µM,RXF 393 [4],20.1%
same,GI50,SK-MEL-5,1580 nM
same,TGI,SK-MEL-5,2920 nM
same,CC50,SK-MEL-5; [7],5.41 µM
same,GI50,SN12C,1330 nM
same,TGI,SN12C,3.17 µM
same,CC50,SN12C; [7],7.56 µM
same,GI50,LOX IMVI,820 nM
same,TGI,LOX IMVI,2130 nM
same,CC50,LOX IMVI; [7],4.86 µM
same,growth at 10 µM,MDA-MB-468,-73.2%
same,GI50,SK-MEL-28,1850 nM
same,TGI,SK-MEL-28,3.38 µM
same,CC50,SK-MEL-28; [7],6.18 µM
same,GI50,OVCAR-8,1660 nM
same,TGI,OVCAR-8,4.68 µM
same,CC50,OVCAR-8; [7],59.8 µM
same,GI50,SK-MEL-2,1680 nM
same,TGI,SK-MEL-2,4.22 µM
same,CC50,SK-MEL-2; [7],22.5 µM
same,growth at 10 µM,IGROV-1 [5],-88.3%
same,GI50,HT-29,13.4 µM
same,TGI,HT-29,50.4 µM
same,CC50,HT-29; [7],> 100 µM
same,GI50,COLO 205,13.4 µM
same,TGI,COLO 205,28.9 µM
same,CC50,COLO 205; [7],62.4 µM
same,GI50,Malme-3M,1660 nM
same,TGI,Malme-3M,3.15 µM
same,CC50,Malme-3M; [7],5.96 µM
same,GI50,CCRF-CEM,1080 nM
same,TGI,CCRF-CEM,4.1 µM
same,CC50,CCRF-CEM; [7],> 100 µM
same,GI50,HOP-92,2520 nM
same,TGI,HOP-92,6.64 µM
same,CC50,HOP-92; [7],> 100 µM
same,GI50,UO-31,1620 nM
same,TGI,UO-31,3.12 µM
same,CC50,UO-31; [7],6.01 µM
same,GI50,MCF7,1530 nM
same,TGI,MCF7,3.34 µM
same,CC50,MCF7; [7],7.29 µM
same,GI50,NCI-H522,1660 nM
same,TGI,NCI-H522,3.93 µM
same,CC50,NCI-H522; [7],9.31 µM
same,GI50,EKVX,1550 nM
same,TGI,EKVX,3.45 µM
same,CC50,EKVX; [7],7.66 µM
same,GI50,T47D,1390 nM
same,LC50,T47D,8.27 µM
same,TGI,T47D,3.39 µM
same,GI50,CAKI-1,1610 nM
same,TGI,CAKI-1,2960 nM
same,CC50,CAKI-1; [7],5.44 µM
same,GI50,SNB-75,2030 nM
same,TGI,SNB-75,5.2 µM
same,CC50,SNB-75; [7],18.6 µM
same,GI50,HCT-116,1930 nM
same,TGI,HCT-116,5.4 µM
same,CC50,HCT-116; [7],> 100 µM
same,GI50,NCI/ADR-RES,1860 nM
same,TGI,NCI/ADR-RES,12.6 µM
same,CC50,NCI/ADR-RES; [7],> 100 µM
same,GI50,NCI-H23,1440 nM
same,TGI,NCI-H23,6.04 µM
same,CC50,NCI-H23; [7],> 100 µM
same,GI50,NCI-H226,4.48 µM
same,TGI,NCI-H226,21.6 µM
same,CC50,NCI-H226; [7],63.7 µM
same,GI50,IGROV-1 [6],1360 nM
same,TGI,IGROV-1 [6],2940 nM
same,CC50,IGROV-1 [6]; [7],6.35 µM
